Screens from PubChem BioAssay.
Sampled rows, rich in hits. Any-hit rate of the full collection: about 0.44%.
PDI inh: blocks human protein disulfide isomerase activity; AID 588391; inhibition, % at 10 µM; PDI insulin aggregation turbidity, A650, 90 min; P07237; actives 0.052% (n = 350,000);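 active = mean inhibition across replicates of 30% or more, whatever share of single replicates reach that level; inconclusive = mean inhibition below 30% while every single replicate reaches 30%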
RAD54 branch: inhibitors of human RAD54 branch migration | RAD54 Holliday junction branch migration, FAM/BHQ fluorescence | inhibition, % at 10.4 µM | actives 0.14% (n = 360,000);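 active = mean normalized replicate activity at least 40 and at least half of replicates scoring 40 or more; inconclusive = only one of the two criteria met; inactive = mean below 40 and under half of replicates reaching 40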;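 also: 0% = median of neutral control wells and 100% = median of positive control wells; inhibitors cause a drop in the FAM fluorescence signal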
Target sequence (Q92698 whole entry, looked up): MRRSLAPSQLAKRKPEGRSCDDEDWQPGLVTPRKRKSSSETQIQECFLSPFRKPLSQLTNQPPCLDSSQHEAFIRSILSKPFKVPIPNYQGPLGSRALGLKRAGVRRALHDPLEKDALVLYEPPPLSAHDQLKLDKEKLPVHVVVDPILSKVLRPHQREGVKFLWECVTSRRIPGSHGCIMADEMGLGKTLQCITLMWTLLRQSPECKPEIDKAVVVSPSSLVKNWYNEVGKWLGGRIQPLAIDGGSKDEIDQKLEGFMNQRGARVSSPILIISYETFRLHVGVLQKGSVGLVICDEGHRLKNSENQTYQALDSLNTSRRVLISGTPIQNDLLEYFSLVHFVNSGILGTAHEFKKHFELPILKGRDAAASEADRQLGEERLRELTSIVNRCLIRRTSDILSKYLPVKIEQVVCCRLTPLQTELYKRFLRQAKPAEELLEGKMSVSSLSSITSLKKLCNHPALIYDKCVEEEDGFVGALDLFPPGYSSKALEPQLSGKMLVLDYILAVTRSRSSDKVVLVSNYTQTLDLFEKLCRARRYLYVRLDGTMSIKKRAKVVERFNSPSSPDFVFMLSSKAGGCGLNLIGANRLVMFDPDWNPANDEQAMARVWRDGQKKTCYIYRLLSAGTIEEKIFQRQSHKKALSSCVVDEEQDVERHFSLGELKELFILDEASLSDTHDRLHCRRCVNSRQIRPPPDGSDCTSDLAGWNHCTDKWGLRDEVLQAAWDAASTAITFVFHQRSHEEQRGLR
FN deposition inh: fibronectin deposition inhibition; actives 0.086% (n = 350,000); inhibition, % at 12.6 µM; AH1F fibroblasts, Alexa488-fibronectin deposition fluorescence, overnight; AID 743247;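 active = mean inhibition across replicates of 30% or more, regardless of how many single replicates reach that level; inconclusive = mean under 30% yet at least half of replicates reach 30%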;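 also: positive control wells lacked labelled fibronectin entirely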
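Assay system: AH1F fibroblasts assembling fluorescent fibronectin matrix; Amount: 10000 AH1F cells per well; Buffer or medium: DMEM, 2% serum; Probe or stimulus: Alexa488-fibronectin, 24 nM final in well; Doses: single compound dose, delivered by pin transfer; Incubation: 1 h adhesion, overnight exposure; Measured by: fluorescence 485/525 nm; Read-out: fibronectin deposition inhibition.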
ERp5 block: ERp5 (human) disulfide isomerase inhibition; Q15084; ERp5 insulin aggregation, absorbance 650 nm, 90 min; inhibition, % at 9.99 µM; actives 0.05% (n = 350,000);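 active = mean replicate inhibition above about 25%, with every replicate also reaching it, limit read from the data, passing the limit was not always enough; inconclusive = only one of those two criteria met; inactive = neither criterion met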
S100A4 inh HTS: blocks human S100A4 binding to myosin IIA peptide | actives 0.14% (n = 360,000) | S100A4/TAMRA-MyoIIA peptide fluorescence polarization | AID 652163 | inhibition, % at 10.7 µM;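 active = mean inhibition of at least 70% across replicates, with every replicate also reaching that level; inconclusive = mean inhibition reaches 70% but some replicates fall short; inactive = mean inhibition below 70%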
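incubation = readout 5 min after mixing, signal stable up to 60 min | system = S100A4 monomer protein | buffer or medium = HEPES pH 7.2 with CaCl2, KCl, NaCl, DTT, Triton | benchmarks = neutral control DMSO, positive control TFP | also added = fluorescent myosin IIA peptide, 5 nM | compound dosing = one concentration per compound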
PglD inh: PglD (C. jejuni) enzyme inhibition; purified PglD enzyme, DTNB colorimetric CoA detection; inhibition, % at 12.5 µM; actives 0.098% (n = 360,000); AID 602405; in the data active = inhibition above about 16%, passing the limit was not always enough; inconclusive = no clear call, values can overlap the other calls
Active calls of the source: *; ? = inconclusive; . = no result given; + = active, no number; ! = not confirmed by another sample.

SMILES	PDI inh	RAD54 branch	FN deposition inh	ERp5 block	S100A4 inh HTS	PglD inh
NS(=O)(=O)c1cccc(NC(=S)NC(=O)c2cccc([N+](=O)[O-])c2)c1	3	0	.	7	0	.
COCC(=O)N(C)C[C@@H]1Oc2ncc(C#Cc3ccc(F)cc3)cc2C(=O)N([C@@H](C)CO)C[C@@H]1C	.	3	1	13	12	-1
CN1CCN(C(=O)c2cccc(-c3cnc4cnc(-c5ccccc5Oc5ccccc5)cn34)c2)CC1	4	-7	40*	1	-4	-5
CCn1c(SCC(=O)Nc2ccc3c(c2)c2ccccc2n3CC)nnc1-c1ccco1	56*	1	9	.	.	2
CC(C)NC(=O)N1[C@@H](CO)[C@@H](c2ccccc2)C12CN(C(=O)Cc1cccnc1)C2	.	.	-1	-2	125*	.
C[C@@H]1CN([C@@H](C)CO)C(=O)CCCn2cc(nn2)CO[C@H]1CN(C)S(=O)(=O)c1ccc(Oc2ccccc2)cc1	.	2	3	-6	82*!	1
CCC(=O)Nc1ccc2c(c1)OC[C@@H](C)N(C(=O)CC1CC1)C[C@H](C)[C@@H](OC)CN(C)C2=O	.	-11	8	-1	-3	-2
C[n+]1cc2c3c(ccc2c2ccc4cc5c(cc4c21)OCO5)OCO3	.	.	52*	10	7	.
CS(=O)(=O)c1ccc(C(=O)OCC(=O)N2CCN(CCC3CCCCC3)CC2)cc1[N+](=O)[O-]	91*	-4	19	1	-1	-6
Cc1noc(C)c1NC(=O)Nc1cccc2c1O[C@H](CN(C)S(=O)(=O)c1ccc(Cl)cc1)[C@@H](C)CN([C@H](C)CO)C2=O	.	7	.	26*	4	4
c1ccc(CNc2nc(-c3cccnc3)nc3ccccc23)cc1	8	-2	5	0	-27	-5
CNC[C@H]1Oc2c(N)cccc2C(=O)N([C@@H](C)CO)C[C@H]1C	.	.	.	86*	.	.
O=C(CCc1ccccc1)NC(=S)Nc1cccc(C(=O)O)c1	9	3	-4	3	-4	-2
COC(=O)C[C@H]1C[C@H]2c3cc(NC(=O)Cc4ccncc4)ccc3O[C@H]2[C@@H](CO)O1	-2	-7	-3	1	5	-5
COc1ccc(/C=C(\NC(=O)c2ccccc2)C(=O)N2CCN(C)CC2)cc1	-4	4	2	0	6	2
CCC1CCCCN1S(=O)(=O)c1ccc(NC(=O)c2nc(S(C)(=O)=O)ncc2Cl)cc1 (stereo unspecified)	12	-4	39*	11	1	2
Cc1ccc(S(=O)(=O)Nc2ccc3c(c2)C(=O)N([C@@H](C)CO)C[C@@H](C)[C@@H](CN(C)Cc2ccc(C(=O)O)cc2)O3)cc1	.	-1	.	.	3	4
CCCCCCCCCCOC(=O)Cn1c(COc2cccc(C)c2)[n+](C)c2ccccc21	17	52*	-6	6	1	-8
CC(C)CC#Cc1ccc([C@@H]2[C@H](CO)N3C(=O)CN(C(=O)c4ccccn4)C[C@@H]23)cc1	.	.	-14	-3	107*	.
CN1C(=O)c2cc(NC(=O)c3cccs3)ccc2OC[C@H]2O[C@H](CC(=O)O)CC[C@H]21	.	.	-20	.	9	2
CSc1ccccc1C(=O)C1CCCN(C(=O)CCc2cccnc2)C1 (stereo unspecified)	4	-6	45*	-8	1	3
CC(C)CC#Cc1ccc([C@@H]2[C@@H](CO)N3C(=O)CN(C(=O)c4ccccn4)C[C@H]23)cc1	.	.	-2	1	-5	.
CCCNC(=O)N[C@H]1CC[C@H](CC(=O)NC2CCCCC2)O[C@H]1CO	.	-2	-18	-11	-15	3
COc1ccc(NC(=O)N(C)C[C@H]2Oc3c(NC(=O)NC4CCCCC4)cccc3C(=O)N([C@H](C)CO)C[C@@H]2C)cc1	8	-2	2	2	5	1
COc1ccc2c3c(n(C)c2c1)[C@@H](CO)NCC31CCN(C(=O)c2ccc(F)cc2)CC1	.	.	8	0	-1	.
SMILES	PDI inh	RAD54 branch	FN deposition inh	ERp5 block	S100A4 inh HTS	PglD inh
CCOC(=O)C1=C(C)Nc2nc3ccccc3n2C1c1ccncc1 (stereo unspecified)	-2	-2	14*	.	.	2
C[C@@H]1CN([C@@H](C)CO)C(=O)c2cc(NC(=O)CCC(F)(F)F)ccc2O[C@@H]1CN(C)C(=O)Nc1ccc(F)cc1	.	1	.	-2	96*	5
COc1ccc(NC(=O)Nc2ccc3c(c2)C(=O)N([C@@H](C)CO)C[C@H](C)[C@@H](CN(C)Cc2ccc(C(F)(F)F)cc2)OCCCC[C@@H](C)O3)cc1	.	-5	-1	0	59	3
O=C(CCS(=O)(=O)c1ccccc1)N(CCCN1CCOCC1)c1nc2ccccc2s1	38*	.	.	-8	6	.
O=C(C[C@@H]1CC[C@H]2[C@@H](COC[C@H](O)CN2S(=O)(=O)c2ccccc2)O1)Nc1ccccc1	.	4	-6	-1	-5	0
COc1ccc(CN(C)C[C@@H]2Oc3ccc(NC(=O)Cc4ccccc4)cc3CC(=O)N([C@@H](C)CO)C[C@H]2C)cc1	.	.	.	-5	84*	.
C[C@@H]1CN([C@H](C)CO)C(=O)c2cc(C#CCN(C)C)cnc2O[C@H]1CN(C)C(=O)c1cccc(F)c1	.	-2	-3	-1	-10	4
COc1ccc2c3c(n(C)c2c1)[C@H](CO)N(C(=O)CN1CCOCC1)CC31CCN(C(C)=O)CC1	.	.	.	-6	33	.
O=C(NN=c1c(=O)c2ccccc2c1=O)c1ccccc1	1	1	.	33*	3	7
C[C@@H]1CN([C@@H](C)CO)C(=O)c2cccc(NS(=O)(=O)c3ccc(F)cc3)c2O[C@H]1CN(C)S(=O)(=O)c1ccccc1	.	-1	.	46*	11	-2
Cc1cccc(-n2ncc3c(NC(C)C)ncnc32)c1	4	9	31*	-1	0	2
O=C(c1ccc2c(c1)OCO2)N1CC(=O)N2[C@@H](CO)[C@H](c3ccc(C#Cc4ccccc4)cc3)[C@@H]2C1	.	.	.	-3	114*	.
O=C1NC(Cc2ccc(O)cc2)c2nc3ccccc3c(=O)n2-c2ncccc21 (stereo unspecified)	43*	-4	8	1	0	0
CCCC(=O)Nc1ccc2c(c1)OC[C@@H](C)N(CC1CCCC1)C[C@@H](C)[C@@H](OC)CN(C)C2=O	.	-11	-14	-1	4	1
C[C@@H]1CN(C)C(=O)c2ccccc2O[C@H]1CN(C)C	.	.	-2	.	.	.
Cn1c(Cc2ccccc2)nnc1SCc1cc(=O)n2ccsc2n1	0	.	-2	-7	-6	.
C[C@@H]1CN([C@@H](C)CO)C(=O)c2cccc(N(C)C)c2O[C@@H]1CN(C)C(=O)Nc1cccc2ccccc12	.	8	5	3	81*	8
CN(C)C(=O)[C@H]1[C@H](CO)[C@H]2Cn3c(cccc3=O)[C@@H]1N2C(=O)c1ccccc1	.	3	.	-3	126*	-1
